# CYP2C9 act: activators of human CYP2C9; recombinant CYP2C9, luciferin-H conversion, luminescence; active compounds read high; factor 1 = untreated enzyme, 0 = blocked; activation factor at 5 µM; 96,000 tested, 1.4% active; AID 1024;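 active = activation factor of 2 or more for CYP2C9 at a 5 µM dose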;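 also: 0 = sulfaphenazole-blocked wells and 1 = vehicle-only wells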
# Cav3 T inh: inhibitors of human Cav3.2 T-type calcium channel. Cav3.2-expressing cells, Fluo-4 calcium fluorescence FDSS; active compounds read low. 100,000 tested, 4% active. AID 449739. B-score at 10 µM;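 active = single-dose well whose peak fluorescence ratio is a statistical outlier from its plate by either plate-standardised score or position-corrected B-score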
# CYP2C9 inhib: blocks human cytochrome P450 2C9; CYP2C9 Supersomes, luciferin-H conversion, luminescence; inhibition, % at 5 µM; 96,000 tested, 20% active; AID 777;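 active = blocking of liver enzyme CYP2C9 beyond about 50% at 5 µM, limit read from the data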
# CYP2C19 inhib: inhibitors of human CYP2C19; P33261; CYP2C19 Supersomes, luciferin-H EGE luminescence, 30 min; inhibition, % at 5 µM; 96,000 tested, 21% active; AID 778;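 active = CYP2C19 inhibition above a set limit at 5 µM in the primary screen, cut at about 50% in these data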;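 also: plate controls were negative control wells for no effect and 2.5 mM tranylcypromine positive control for full effect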
# Target sequence (P33261 whole entry, looked up): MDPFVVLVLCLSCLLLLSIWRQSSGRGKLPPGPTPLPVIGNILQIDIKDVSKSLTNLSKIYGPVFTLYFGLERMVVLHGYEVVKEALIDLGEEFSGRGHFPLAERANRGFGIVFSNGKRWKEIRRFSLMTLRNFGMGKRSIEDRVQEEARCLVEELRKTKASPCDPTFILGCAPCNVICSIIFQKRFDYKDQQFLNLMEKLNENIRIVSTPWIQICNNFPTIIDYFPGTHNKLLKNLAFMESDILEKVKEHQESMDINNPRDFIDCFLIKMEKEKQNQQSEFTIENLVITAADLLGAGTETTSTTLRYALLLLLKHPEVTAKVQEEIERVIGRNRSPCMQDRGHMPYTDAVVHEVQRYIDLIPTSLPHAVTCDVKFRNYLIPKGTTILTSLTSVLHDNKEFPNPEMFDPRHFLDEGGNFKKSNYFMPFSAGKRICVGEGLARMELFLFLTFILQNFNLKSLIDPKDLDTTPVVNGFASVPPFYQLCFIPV
# Rev-RRE block: disrupts HIV-1 Rev binding to RRE RNA; Rev peptide-RRE RNA binding, FRET; inhibition, % at 8 µM; 97,000 tested, 0.79% active; AID 704;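 active = inhibition above the screen-wide mean plus 3 SD, cut at about 35% in these data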;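 also: 0% = median DMSO wells and 100% = median Neomycin B control wells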
# Target sequence (P05866 whole entry, looked up): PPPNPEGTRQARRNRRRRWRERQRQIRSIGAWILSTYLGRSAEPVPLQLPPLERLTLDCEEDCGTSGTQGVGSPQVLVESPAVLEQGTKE
#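 Test system – labelled RRE RNA duplex and labelled Rev peptide · Signal – fluorescein-to-Cy5 FRET, 480 nm excitation · Evaluation – % inhibition of FRET ratio versus controls · Benchmarks – DMSO low control, neomycin B high control · Incubation – 5 min RNA-compound premix plus 15 min binding step, 25 °C · Medium – HEPES pH 7.5 salt buffer with EDTA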
# CYP2C19 activ: cytochrome P450 2C19 (human) activation. P33261. recombinant CYP2C19, luciferin-H EGE luminescence; active compounds read high; 0 = fully inhibited enzyme, 1 = untreated enzyme. activation factor at 5 µM. 96,000 tested, under 10 active;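 active = activation factor of at least 2 at 5 µM in the primary screen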;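 also: 0 = wells with 2.5 mM tranylcypromine and 1 = vehicle-only wells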
# * hit, by the source's call; x = no result given. Most compounds without a hit are left out; they make up all but 27% or so of the library.
SMILES,CYP2C9 act,Cav3 T inh,CYP2C9 inhib,CYP2C19 inhib,Rev-RRE block,CYP2C19 activ
CCCC(=O)Nc1ccccc1-c1nnn(CC(=O)Nc2ccc(OCC)cc2)n1,x,0.072,x,x,-2,x
O=C(Nc1cccnc1)c1cc2nc(C3CC3)cc(C(F)(F)F)n2n1,0.3,0.5,74*,64*,-1,0.4
CC(NC(=O)c1cc(-c2ccc(Br)cc2)on1)c1ccccc1 (configuration not stated),0.8,0.015,19,4,10,1
CCc1ccc(NC(=O)C(C)Nc2ccc(S(=O)(=O)NC(C)=O)cc2)cc1 (configuration not stated),0.9,0.56,10,11,11,0.9
O=C1c2ccccc2C(Nc2ccc(-c3nc4ccccc4[nH]3)cc2)N1Cc1ccco1 (configuration not stated),0.1,-2.2,87*,73*,6,0.3
COC(=O)C1=C(C)OC(N)=C(C#N)C1c1ccsc1 (configuration not stated),x,1.7,x,x,4,x
COc1ccc(C(=O)NCC(c2cccnc2)N2CCN(c3ccc(F)cc3)CC2)cc1OC (configuration not stated),x,-0.14,x,x,13,x
CCOc1cc(/C=N/NC(=O)CNc2cccc(C)c2)ccc1OC(=O)c1ccccc1,0.6,-3.9*,40,13,6,0.9
O=C(NCC(=O)N(c1cccnc1)C(C(=O)NC1CCCCC1)c1cccnc1)c1ccco1 (configuration not stated),1,-0.74,0,-4,2,1
O=C(Nc1ccccc1)N1CC=C(c2ccc(F)cc2)CC1,0.7,-4.6*,30,56*,14,0.4
CCCCN(C)C(=O)CS(=O)(=O)Cc1nc(-c2cccc(OC)c2)oc1C,0.7,-2,28,40,0,0.6
O=C(C1CCCN(Cc2cccs2)C1)N1CCCCCC1 (configuration not stated),1,0.59,-1,0,10,1
CC1CC(=O)N(CC(=O)N2CCCC2)c2ccccc2S1 (configuration not stated),1.2,0.37,-24,-8,x,1.1
Cc1ccc(NC2=NCC(=O)N2Cc2ccc3c(c2)OCO3)c(C)c1,0.2,-0.84,79*,96*,x,0
C=CCOC(=O)c1[nH]c2c(c1C)C(=O)CC(c1ccco1)C2 (configuration not stated),0.2,-0.91,80*,96*,x,0
Cn1c(SCC(=O)NCc2ccc3c(c2)OCO3)nnc1-c1cccs1,0.4,0.5,65*,0,x,1
O=C(CSc1nnc(-c2ccncc2)n1Cc1ccco1)Nc1ccccc1Cl,0.1,-2.4,89*,97*,8,0
COc1ccc(Nc2cc(C(=O)NCCCN3CCOCC3)c3ccccc3n2)c(OC)c1,0.7,1.3,25,3,6,1
Cn1c(N)c(C#N)c2c(c1=S)CSC(C)(C)C2,1.2,-1.5,-18,44,40*,0.6
C1CCc2c(nnc3c2-c2nonc2CC3)C1,0.9,2.2,12,6,2,0.9
CC(=O)C(Sc1nn(C)c(=S)s1)C(=O)Nc1ccccc1 (configuration not stated),0,-1.6,96*,20,3,0.8
O=C(NCCc1csc(-c2cccnc2)n1)c1ccc(Br)o1,0.6,0.46,42,52*,x,0.5
CCn1c(CSc2nc(C)cs2)nc2cc(S(=O)(=O)N(C)C)ccc21,0.6,1.2,43,-2,4,1
CN1CCN(CCC(=O)Nc2ccccc2Cl)CC1,x,-0.51,x,x,12,x
COc1cc(NS(=O)(=O)c2ccc(OC)c(OC)c2)cc(OC)c1,0.3,-0.052,74*,100*,-1,0
SMILES,CYP2C9 act,Cav3 T inh,CYP2C9 inhib,CYP2C19 inhib,Rev-RRE block,CYP2C19 activ
CN(C)C(=O)N1CCC(C(=O)NCC2CCCO2)CC1 (configuration not stated),1.1,x,-6,-9,8,1.1
CCOCCCNC(=O)C(c1ccc(Cl)cc1)N1CCN(c2ccccc2)CC1 (configuration not stated),0.8,-1.4,18,51*,x,0.5
COc1ccc(C(CC(=O)N2CCN(c3ccccc3)CC2)c2c(OC)cc(OC)c3ccc(=O)oc23)cc1 (configuration not stated),x,-2.5,x,x,x,x
Cc1ccc(S(=O)(=O)N2CCCCC2C(=O)N2CCN(c3ccccc3F)CC2)cc1 (configuration not stated),2.2*,-0.96,-121,35,3,0.6
O=C(C(Cc1ccccc1)NS(=O)(=O)c1cccc2cccnc12)N1CCc2ccccc21 (configuration not stated),0.7,-3.2,31,13,12,0.9
CCn1ncc(Br)c1C(=O)Nc1cc(C(=O)OC)ccc1C(=O)OC,0.9,-0.59,15,-3,x,1
O=C(CN1CCN(S(=O)(=O)c2ccc(Br)cc2)CC1)Nc1ccccc1F,0.6,-2.5,37,84*,x,0.2
CCOC(=O)c1cccc(NC(=O)CSc2nnnn2C)c1,0.8,0.96,20,7,10,0.9
CCn1nnnc1SCC(=O)Nc1cc(C)on1,x,-0.14,x,x,11,x
COc1ccccc1N1CCN(C(=O)c2cccc(N3C(=O)NC4CC3(C)Oc3ccccc34)c2)CC1 (configuration not stated),0.9,-3.9*,13,4,6,1
C=CCn1c(SC2CCOC2=O)nc2sc(CC)cc2c1=O (configuration not stated),0.7,2.9,31,2,-5,1
CCCCCC(=O)Nc1cccc(C2=NOC3(C2)C[C@@H](C(N)=O)N(C(=O)C2(C)CC2)C3)c1 (some centres not stated),x,0.73,x,x,x,x
O=C(NC1CC2CCCC(C1)N2C1CC1)NC12CC3CC(CC(C3)C1)C2 (configuration not stated),1.3,x,-33,-16,0,1.2
O=C1OC(C(=O)O)Cc2ccccc21 (configuration not stated),x,0.76,x,x,4,x
CCOC(=O)c1[nH]c(C)c(C(=O)Nc2cc(Cl)ccc2C)c1C,2*,-0.036,-104,-1,x,1
O=C(NC(=S)Nc1ccccc1Cl)c1csnn1,1.4,-0.15,-38,45,7,0.5
Cc1nn(-c2ccc(F)cc2)c2c1cc(C#N)c1nc3ccccc3n12,1,0.016,0,3,-2,1
O=c1[nH]c2ccccc2nc1Cc1ccccc1,0.9,-0.34,6,56*,1,0.4
CCCCOc1ccc(Cl)cc1CSc1nnc(CC)n1N,0.4,-0.24,64*,54*,7,0.5
O=C(COC(=O)[C@H](Cc1ccccc1)NC(=O)c1ccco1)NCc1ccccc1,0.1,0.055,91*,71*,3,0.3
Cc1nc(SCc2ccccc2)c(C(F)(F)F)c(=O)[nH]1,0.6,-2.3,44,48,1,0.5
O=C(CSc1nnc(-c2ccc(Cl)cc2)n1Cc1ccco1)c1cccs1,0.5,-2,55*,7,6,0.9
Cc1cc(=O)[nH]c(N2CCc3ccccc3C2)n1,1.1,0.66,-13,28,9,0.7
CCOc1ccccc1C1C(C#N)=C(N)Oc2n[nH]c(CC)c21 (configuration not stated),0.7,0.16,33,41,1,0.6
COC(=O)c1sc(NC(=O)C2CCCCC2C(=O)O)c(C(=O)OC)c1C (configuration not stated),0.1,1.1,93*,-5,x,1.1
Cn1c(=O)oc2cc(S(=O)(=O)Nc3cccc4c3CCCC4)ccc21,2.4*,-1.1,-142,66*,x,0.3
